Data published in BindingDB's records for doi:10.1021/jm800174p (University of Minnesota, 2009).

Biological target: not listed separately
Experiment: Displacement of [3H]DAMGO from CCK2R-MOPR coexpressed in CHO cells

| SMILES | Ki [nM] |
| --- | --- |
| CN1C(=O)[C@H](NC(=O)Nc2cccc(OCCNC(=O)COCC(=O)NCCNC(=O)COCC(=O)N[C@H]3CC[C@@]4(O)[C@H]5Cc6cc(O)cc7c6[C@@]4(CCN5C)[C@H]3O7)c2)N=C(c2ccccc2)c2ccccc21 [1-{1-Diglycoldiamide-2-[m-(R(+)-1)ureaphenoxy]ethane}-2-(N-oxymorphyldiglycoldiamide)ethane] | 7.3 |
| CN1C(=O)[C@H](NC(=O)Nc2cccc(OCCNC(=O)COCC(=O)NCCCCCCNC(=O)COCC(=O)N[C@H]3CC[C@@]4(O)[C@H]5Cc6cc(O)cc7c6[C@@]4(CCN5C)[C@H]3O7)c2)N=C(c2ccccc2)c2ccccc21 [1-{1-Diglycoldiamide-6-[m-(R(+)-1)ureaphenoxy]ethane}-2-(N-oxymorphyldiglycoldiamide)hexane] | 16.3 |
| CN1C(=O)[C@H](NC(=O)Nc2cccc(OCCNC(=O)COCC(=O)N[C@H]3CC[C@@]4(O)[C@H]5Cc6cc(O)cc7c6[C@@]4(CCN5C)[C@H]3O7)c2)N=C(c2ccccc2)c2ccccc21 [N-{m-[R(+)-1]Ureaphenoxy}ethyl-N'-oxymorphyldiglycoldiamide] | 14.2 |
| CN1C(=O)[C@H](NC(=O)Nc2cccc(OCCNC(=O)COCC(=O)NNC(=O)COCC(=O)N[C@H]3CC[C@@]4(O)[C@H]5Cc6cc(O)cc7c6[C@@]4(CCN5C)[C@H]3O7)c2)N=C(c2ccccc2)c2ccccc21 [N-{m-[R(+)-1]Ureaphenoxy}ethyldiglycolamidehydrazide-N'-oxymorphyldiglycolamidedihydrazide] | 3.9 |
| C[C@@H](NC(=O)[C@@H](N)Cc1ccc(O)cc1)C(=O)NCC(=O)N(C)[C@@H](Cc1ccccc1)C(=O)NCCO [[tyrosyl-3,5-3H(N)]-D-Ala2-Mephe4-glyol5-enkephalin] | 11 |

Biological target: Mu-type opioid receptor (Homo sapiens, UniProt P35372)
Experiment: Displacement of [3H]DAMGO from mu opioid receptor expressed in CHO cells
Summary of the method: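 Membranes came from CHO cells stably expressing MOP receptor alone or with CCK2 receptor. They were incubated with [3H]DAMGO (0.4 nM) plus increasing unlabeled ligand for 2 h at room temperature in KRH, pH 7.4, with 0.2% BSA and soybean trypsin inhibitor. Nonspecific binding was set with 1 μM DAMGO. Samples were filtered on PEI-soaked GF/C and scintillation counted; Ki and Bmax (pmol/mg protein) came from LIGAND analysis. Mean±S.E.M., 3-5 experiments.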

Sequence of Mu-type opioid receptor (P35372 whole entry): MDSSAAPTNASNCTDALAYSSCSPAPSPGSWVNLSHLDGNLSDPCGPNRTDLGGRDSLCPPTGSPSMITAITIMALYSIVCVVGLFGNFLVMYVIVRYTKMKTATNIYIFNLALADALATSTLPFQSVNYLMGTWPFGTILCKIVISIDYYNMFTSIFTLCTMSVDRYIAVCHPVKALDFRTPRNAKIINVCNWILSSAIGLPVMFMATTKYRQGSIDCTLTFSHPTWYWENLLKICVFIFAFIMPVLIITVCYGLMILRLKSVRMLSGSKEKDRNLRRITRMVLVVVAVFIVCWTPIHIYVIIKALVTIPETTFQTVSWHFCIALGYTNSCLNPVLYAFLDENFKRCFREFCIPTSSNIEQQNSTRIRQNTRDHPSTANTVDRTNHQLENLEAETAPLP

| SMILES | Ki [nM] |
| --- | --- |
| CNC(=O)COCC(=O)NCCCCNC(=O)COCC(=O)N[C@H]1CC[C@@]2(O)[C@H]3Cc4cc(O)cc5c4[C@@]2(CCN3C)[C@H]1O5 [2-({[(1S,5R,13R,14S,17S)-9,17-dihydroxy-4-methyl-12-oxa-4-azapentacyclo[9.6.1.0^{1,13}.0^{5,17}.0^{7,18}]octadeca-7(18),8,10-trien-14-yl]carbamoyl}methoxy)-N-(4-{2-[(methylcarbamoyl)methoxy]acetamido}butyl)acetamide] | 29.8 |
